Results of several laboratories.
Protocols differ between the studies behind these lines.
rep main protease: Replicase polyprotein 1ab, main protease (rep, Porcine epidemic diarrhea virus, UniProt P0C6Y4)
SLC6A4: Sodium-dependent serotonin transporter (SLC6A4, Homo sapiens, UniProt P31645)
rep papain-like protease: Replicase polyprotein 1ab, papain-like protease (rep, Porcine epidemic diarrhea virus, UniProt P0C6Y4)

CC(C)C(C(=O)NCc1cc(O)c(O)c(Br)c1)c1ccc(Cl)cc1 (stereo not drawn)  inhibition (rep main protease; enzyme activity; inhibitor; FRET; 10 µM): 41.9%
CCOC(=O)[C@@]12C[C@@H]1[C@@H](n1cnc3c(NCCCCc4ccccc4)nc(C#Cc4ccc(Cl)s4)nc31)[C@H](O)[C@@H]2O  inhibition (SLC6A4; ligand displacement; radioligand; 10 µM): 16%
O=C1C=C(Nc2ccc(OCc3cn(Cc4ccccc4)nn3)cc2)C(=O)c2ccccc21  inhibition (BDNF/NT-3 growth factors receptor (NTRK2, Homo sapiens, UniProt Q16620); enzyme activity; inhibitor; radiometric; 10 µM): 0%
CCOC(=O)[C@@]12C[C@@H]1[C@@H](n1cnc3c(NCCCCc4ccccc4)nc(I)nc31)[C@H](O)[C@@H]2O  inhibition (SLC6A4; ligand displacement; radioligand; 10 µM): 20%
O=C(NCc1cc(O)c(O)c(Br)c1)c1ccc2ccccc2n1  inhibition (rep papain-like protease; enzyme activity; inhibitor; FRET; 10 µM): 45.5%
NC/C(=C\F)COc1cccc(Cn2c(=S)[nH]c(=O)c3[nH]cnc32)c1  inhibition (SLC6A4; ligand displacement; radioligand; 10 µM): < 50%
Cc1cc(O)c(-c2ccc([C@@H](C)CN(C)C)cc2)c2c1[nH]c(=O)c1sccc12  inhibition (STE20-related kinase adapter protein alpha (STRADA, Homo sapiens, UniProt Q7RTN6); enzyme activity; inhibitor; 0.1 µM): 14.8%
CCN1/C(=C/C(C)=O)Sc2ccc(F)cc21  inhibition (Type-2 angiotensin II receptor (AGTR2, Homo sapiens, UniProt P50052); ligand displacement; radioligand; 10 µM): 4.51%
C#Cc1cc(-c2cc(Nc3nc(N[C@@H](C)c4ccc(F)cn4)ncc3Cl)n[nH]2)ccc1C=O  inhibition (Serine/threonine-protein kinase Nek2 (NEK2, Homo sapiens, UniProt P51955); enzyme activity; inhibitor; 0.2 µM): 22.5%
O=C(NCc1cc(O)c(O)c(Br)c1)c1cccc(Br)c1  inhibition (rep main protease; enzyme activity; inhibitor; FRET; 10 µM): 98.4%
CCOC(=O)[C@@]12C[C@@H]1[C@@H](n1cnc3c(NCCCCCc4ccccc4)nc(C#Cc4ccc(Cl)s4)nc31)[C@H](O)[C@@H]2O  inhibition (SLC6A4; ligand displacement; radioligand; 10 µM; cell membranes): 1%
Cc1ccccc1C(=O)NCc1cc(O)c(O)c(Br)c1  inhibition (rep papain-like protease; enzyme activity; inhibitor; FRET; 10 µM): 115%
CCOC(=O)[C@@]12C[C@@H]1[C@@H](n1cnc3c(NCc4cccc(Cl)c4)nc(I)nc31)[C@H](O)[C@@H]2O  inhibition (SLC6A4; ligand displacement; radioligand; 10 µM): -5%
Cc1cc(F)cc2c(CCC(=O)N[C@@H]3C(=O)NC[C@H]3O)c(-c3ccc(F)cc3)[nH]c12  inhibition (D(1A) dopamine receptor (DRD1, Homo sapiens, UniProt P21728); cell-free assay; 10 µM): 11%
CCOC(=O)[C@@]12C[C@@H]1[C@@H](n1cnc3c(Nc4ccccc4)nc(I)nc31)[C@H](O)[C@@H]2O  inhibition (SLC6A4; ligand displacement; radioligand; 10 µM): -12%
COc1ccc(CNC(=O)c2ccc(Br)cc2)cc1OC  inhibition (rep papain-like protease; enzyme activity; inhibitor; FRET; 10 µM): 66.1%
CCOC(=O)[C@@]12C[C@@H]1[C@@H](n1cnc3c(NC4CC4)nc(C#Cc4ccc(Cl)s4)nc31)[C@H](O)[C@@H]2O  inhibition (SLC6A4; ligand displacement; radioligand; 10 µM): 15%
COc1cc(CNC(=O)c2cc3ccccc3n2C)cc(Br)c1OC  inhibition (rep papain-like protease; enzyme activity; inhibitor; FRET; 10 µM): 13%
